The structures appear in SMILES notation. The source made the active and inactive calls. The rule behind the calls is not given here. Bounds are passed on as bounds.

A short description of data set [1]: Antiviral activity against Mouse Cytomegalovirus Smith (ATCC VR-1399) infected in mouse MEF cells assessed as reduction in plaque formation measured after 3 days by crystal violet staining based assay. The class given is functional, cell-based, Murine cytomegalovirus (strain Smith). As to conditions: mef. A digest of the protocol: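 Plaque reduction with MCMV Smith in mouse embryonic fibroblasts, with compound in a carboxymethylcellulose overlay. Assay ended at 3 days and plaques counted after crystal violet staining.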

For data set [2], the system named is Human betaherpesvirus 5. As to the kind of experiment: Inhibition of viral protein expression in HCMV Towne infected in human HFF cells assessed as reduction in UL44 expression at 3 uM treated with compound following viral infection at MOI of 1 PFU/cell measured at 72 hrs post infection by Western blot analysis. Conditions: strain Towne. The class given is functional, organism-based. A digest of the protocol: (§1)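 HFFs infected with HCMV Towne (MOI 1), then treated with compound. Lysates taken at 72 hpi, equal protein loaded on 8–10% Tris-glycine SDS-PAGE and transferred to PVDF. Primary antibodies overnight at 4 °C, HRP secondary, chemiluminescent detection; β-actin as loading control.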

Data set [3] concerns Human betaherpesvirus 5. As to the kind of experiment: Inhibition of viral protein expression in HCMV Towne infected in human HFF cells assessed as reduction in UL84 expression at 3 uM treated with compound for 24 hrs followed by viral infection at MOI of 0.01 PFU/cell measured at 72 hrs post infection by Western blot analysis. Format: functional, organism-based. As to conditions: strain Towne. A digest of the protocol: (§2)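 HFFs pretreated with compound, then infected with HCMV Towne at MOI 1, 0.1 or 0.01. Viral proteins in cell lysates detected at 72 hpi by SDS-PAGE (8–10%), PVDF transfer and chemiluminescent immunoblot. Images from a representative experiment.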

Data set [4] relates to Human betaherpesvirus 5. As to the kind of experiment: Antiviral activity against HCMV Towne infected in human HFF cells assessed as reduction in viral entry into host cell by measuring nuclear localization of pp65 at 3 uM treated with compound for 24 hrs followed by viral infection at MOI of 0.1 PFU/cell measured at 2 hrs post infection by immunofluorescence microscopy. The class given is functional, organism-based. Conditions: strain Towne. The method in brief: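 HFFs on chamber slides pretreated 24 h with compound diluted in serum-free medium, then infected with HCMV Towne for 2 h. Heparin 30 μM as positive entry-block control. Cells methanol-fixed, then stained with anti-pp65 (1:50) and rhodamine anti-mouse IgG, with DAPI. Nuclear pp65 viewed by fluorescence microscopy at 40x; repeated three times.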

The test system of data set [5] is Human betaherpesvirus 5. As to the kind of experiment: Inhibition of viral protein expression in HCMV Towne infected in human HFF cells assessed as reduction in IE1 expression at 3 uM treated with compound for 24 hrs followed by viral infection at MOI of 1 PFU/cell measured at 72 hrs post infection by Western blot analysis. Format: functional, organism-based. Conditions: strain Towne. The method in brief:
as §2

In another data set the test system is HFF. As to the kind of experiment: Cytotoxicity against human HFF cells assessed as reduction in cell viability incubated for 72 hrs or 10 days by MTT assay. Format: cell-based. The method in brief:
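MTT assay on uninfected cells exposed to compound for 72 h or 8–10 days, matching the antiviral assay durations. MTT (5 mg/mL stock in PBS) added, then 2–3 h at 37 °C. Formazan absorbance read at 560 nm.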

In data set [6] the test system is Human betaherpesvirus 5. As to the kind of experiment: Inhibition of viral protein expression in HCMV Towne infected in human HFF cells assessed as reduction in IE2 expression at 3 uM treated with compound for 24 hrs followed by viral infection at MOI of 0.01 PFU/cell measured at 72 hrs post infection by Western blot analysis. Format: functional, organism-based. Conditions: strain Towne. A digest of the protocol: as §2

The test system of the next data set is Human alphaherpesvirus 2. Briefly: Antiviral activity against HSV 2 infected in African green monkey Vero cells assessed as reduction in plaque formation incubated for 36 hrs by crystal violet staining based assay. The class given is functional, organism-based. As to conditions: vero. The method in brief: (§3)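 Plaque reduction in Vero cells: virus adsorbed 60 min, then compound added in a carboxymethylcellulose overlay. Plaques counted after 36 h by crystal violet staining.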

In data set [7] the test system is Human betaherpesvirus 5. Briefly: Antiviral activity against HCMV Towne infected in human HFF cells assessed as reduction in plaque formation treated with compound following viral infection and incubated for 8 to 10 days by crystal violet staining based assay. The class given is functional, organism-based. Conditions: Human betaherpesvirus 5, strain Towne.
For data set [8], the system named is Human betaherpesvirus 5. Briefly: Inhibition of viral protein expression in HCMV Towne infected in human HFF cells assessed as reduction in pp65 expression at 3 uM treated with compound for 24 hrs followed by viral infection at MOI of 1 PFU/cell measured at 72 hrs post infection by Western blot analysis. Conditions: strain Towne. Format: functional, organism-based. The method in brief: as §2

In another data set the test system is Human alphaherpesvirus 1. Briefly: Antiviral activity against HSV 1 infected in African green monkey Vero cells assessed as reduction in plaque formation incubated for 36 hrs by crystal violet staining based assay. Conditions: vero. The class given is functional, organism-based. A digest of the protocol:
as §3

Data set [9] concerns Human betaherpesvirus 5. As to the kind of experiment: Inhibition of viral protein expression in HCMV Towne infected in human HFF cells assessed as reduction in IE2 expression at 3 uM treated with compound for 24 hrs followed by viral infection at MOI of 1 PFU/cell measured at 72 hrs post infection by Western blot analysis. The class given is functional, organism-based. As to conditions: strain Towne. The method in brief: as §2

The test system of data set [10] is Human betaherpesvirus 5. Briefly: Inhibition of viral protein expression in HCMV Towne infected in human HFF cells assessed as reduction in pp65 expression at 3 uM treated with compound for 24 hrs followed by viral infection at MOI of 0.01 PFU/cell measured at 72 hrs post infection by Western blot analysis. The class given is functional, organism-based. As to conditions: strain Towne. The method in brief: as §2

Data set [11] relates to Human betaherpesvirus 5. Briefly: Inhibition of viral protein expression in HCMV Towne infected in human HFF cells assessed as reduction in IE1 expression at 3 uM treated with compound for 24 hrs followed by viral infection at MOI of 0.01 PFU/cell measured at 72 hrs post infection by Western blot analysis. Format: functional, organism-based. As to conditions: strain Towne. The method in brief:
as §2

Data set [12] deals with Human betaherpesvirus 5. Briefly: Inhibition of viral protein expression in HCMV Towne infected in human HFF cells assessed as reduction in UL44 expression at 3 uM treated with compound for 24 hrs followed by viral infection at MOI of 0.01 PFU/cell measured at 72 hrs post infection by Western blot analysis. Conditions: strain Towne. Format: functional, organism-based. A digest of the protocol:
as §2

Data set [13] relates to Human betaherpesvirus 5. Briefly: Antiviral activity against pp28-luciferase expressing HCMV Towne infected in human HFF cells assessed as reduction in viral entry by measuring viral replication at 1 to 10 uM treated with compound for 24 hrs followed by viral infection at MOI of 0.01 to 1 PFU/cell measured at 72 hrs post infection by luciferase reporter gene assay. As to conditions: strain Towne. The class given is functional, organism-based. A digest of the protocol: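 HFFs pretreated 24 h with compound, then infected with pp28-luciferase recombinant Towne HCMV (luciferase under the UL99 late promoter) at MOI 1, 0.1 or 0.01. Luciferase measured in cell lysates after 3 days. Triplicate values, mean ± SD.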

The test system of data set [14] is Human betaherpesvirus 5. Briefly: Antiviral activity against HCMV TB40 infected in human HFF cells assessed as reduction in plaque formation at 1 to 10 uM treated with compound following viral infection at MOI of 100 PFU/ml and measured after 10 days by crystal violet staining based assay. The class given is functional, organism-based.
In data set [15] the test system is Human betaherpesvirus 5. As to the kind of experiment: Inhibition of viral protein expression in HCMV Towne infected in human HFF cells assessed as reduction in pp65 expression at 3 uM treated with compound following viral infection at MOI of 1 PFU/cell measured at 72 hrs post infection by Western blot analysis. Format: functional, organism-based. As to conditions: strain Towne. The method in brief: as §1

In the next data set the test system is Human gammaherpesvirus 4. As to the kind of experiment: Antiviral activity against EBV infected in human AKATA cells assessed as reduction in IgG-induced lytic virus replication measured at 48 hrs post-lytic induction by qRT-PCR analysis. The class given is functional, organism-based. Conditions: human gammaherpesvirus 4, 48 h; read-out: EC50.

Take `COc1ccc(Cl)cc1C(=O)Nc1ccc(NC(=O)c2ccco2)cc1`: the EC50 entry in [1] was “Not Active”; in the data set with Human alphaherpesvirus 2, “Not Active”; with Human betaherpesvirus 5 [7], 0.55 µM; in the data set with Human alphaherpesvirus 1, “Not Active”; with Human gammaherpesvirus 4 it was > 10 µM. For the same compound, the inhibition entry in the data set with Human betaherpesvirus 5 [2], in the data set on Human betaherpesvirus 5 [5], in the data set on Human betaherpesvirus 5 [8], with Human betaherpesvirus 5 [9] and in the data set on Human betaherpesvirus 5 [15] was “inactive” in each case. For the same compound, the inhibition entry in the data set with Human betaherpesvirus 5 [3], with Human betaherpesvirus 5 [6], in the data set on Human betaherpesvirus 5 [10], in the data set on Human betaherpesvirus 5 [11] and with Human betaherpesvirus 5 [12] was “Active” throughout. Also, the result in the data set on Human betaherpesvirus 5 [4], with Human betaherpesvirus 5 [13] and with Human betaherpesvirus 5 [14] was Active. Besides, in the data set on HFF, the CC50 is > 500 µM.
